Columns and labels:
[1] = biological target: T1, Adenosine receptor A1 (Homo sapiens) (UniProt P30542); test: Inverse agonist activity at human adenosine A1 receptor expressed in CHO cells assessed as cAMP accumulation at 10 uM measured after 150 mins in presence of [3H]cAMP by scintillation counting method relative to control; assay type: functional, cell-based
T1 sequence (whole entry): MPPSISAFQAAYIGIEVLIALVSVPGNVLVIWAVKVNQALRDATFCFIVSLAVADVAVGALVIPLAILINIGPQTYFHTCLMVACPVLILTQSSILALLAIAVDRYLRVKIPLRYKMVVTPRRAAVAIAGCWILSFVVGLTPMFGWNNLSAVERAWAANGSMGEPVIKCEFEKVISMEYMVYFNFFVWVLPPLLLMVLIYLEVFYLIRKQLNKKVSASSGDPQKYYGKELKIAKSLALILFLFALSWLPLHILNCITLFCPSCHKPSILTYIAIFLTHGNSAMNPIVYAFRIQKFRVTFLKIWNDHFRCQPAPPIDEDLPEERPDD
In short: (§1)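 Intact CHO cells expressing human A1, A2B or A3 receptor (grown in DMEM F12) exposed to test compound at 10 μM under basal conditions, no agonist; cAMP measured by competitive protein binding with [3H]-cAMP. Result as percent of basal cAMP (basal = 100%); mean ± SEM.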

[2] = biological target: T2, Adenosine receptor A3 (Homo sapiens) (UniProt P0DMS8); test: Inverse agonist activity at human adenosine A3 receptor expressed in CHO cells assessed as cAMP accumulation at 10 uM measured after 150 mins in presence of [3H]cAMP by scintillation counting method relative to control; assay type: functional, cell-based; in short: as §1
T2 sequence (whole entry): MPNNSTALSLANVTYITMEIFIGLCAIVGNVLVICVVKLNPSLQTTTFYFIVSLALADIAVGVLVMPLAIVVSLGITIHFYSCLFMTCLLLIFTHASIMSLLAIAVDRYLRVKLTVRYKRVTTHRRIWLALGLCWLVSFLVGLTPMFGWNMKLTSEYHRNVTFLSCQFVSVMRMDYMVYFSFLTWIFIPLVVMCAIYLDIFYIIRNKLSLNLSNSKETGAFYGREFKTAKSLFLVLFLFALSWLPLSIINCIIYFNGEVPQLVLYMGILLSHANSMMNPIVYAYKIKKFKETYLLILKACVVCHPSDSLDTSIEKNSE

Adenosine receptor A2a [3] = biological target: T3, Adenosine receptor A2a (Homo sapiens, UniProt P29274); test: Displacement of [3H]ZM241385 from human adenosine A2A receptor expressed in CHO cell membranes measured after 60 mins by scintillation counting method
[4] = biological target: T4, Adenosine receptor A2b (Homo sapiens) (UniProt P29275); test: Inverse agonist activity at human adenosine A2B receptor expressed in CHO cells assessed as cAMP accumulation at 10 uM measured after 150 mins in presence of [3H]cAMP by scintillation counting method relative to control; assay type: functional, cell-based; in short: as §1
T4 sequence (whole entry): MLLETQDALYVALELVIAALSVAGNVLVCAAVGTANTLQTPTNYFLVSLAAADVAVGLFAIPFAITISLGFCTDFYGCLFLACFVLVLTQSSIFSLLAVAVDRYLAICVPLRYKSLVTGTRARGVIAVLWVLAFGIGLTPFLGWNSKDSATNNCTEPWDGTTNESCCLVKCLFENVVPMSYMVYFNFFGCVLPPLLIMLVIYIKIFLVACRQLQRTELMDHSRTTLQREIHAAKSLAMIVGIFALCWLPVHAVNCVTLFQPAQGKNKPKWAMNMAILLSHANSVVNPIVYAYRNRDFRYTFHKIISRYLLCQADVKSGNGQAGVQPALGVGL

Adenosine receptor A3 = biological target: T5, Adenosine receptor A3 (Homo sapiens, UniProt P0DMS8); test: Displacement of [125I]AB-MECA from human adenosine A3 receptor expressed in CHO cell membranes measured after 120 mins by scintillation counting method
T5 sequence (P0DMS8 whole entry): T2 sequence (whole entry)
In short: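 Membranes from CHO cells transfected with the human receptor (A1 or A3) competed against [3H]DPCPX (A1) or [125I]AB-MECA (A3) over a range of test concentrations, per earlier-described method; percent inhibition taken at 10 μM.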

Adenosine receptor A1 = biological target: T6, Adenosine receptor A1 (Homo sapiens, UniProt P30542); test: Displacement of [3H]DPCPX from human adenosine A1 receptor expressed in CHO cell membranes measured after 90 mins by scintillation counting method
T6 sequence (P30542 whole entry): T1 sequence (whole entry)

Adenosine receptor A2b = biological target: T7, Adenosine receptor A2b (Homo sapiens, UniProt P29275); test: Antagonist activity at human adenosine A2B receptor expressed in CHO cells assessed as inhibition of NECA-stimulated cAMP accumulation measured after 150 mins in presence of [3H]cAMP by scintillation counting method
T7 sequence (P29275 whole entry): T4 sequence (whole entry)

Adenosine receptor A2a [5] = biological target: T3, Adenosine receptor A2a; test: Antagonist activity against human adenosine A2A receptor expressed in CHO cells assessed as inhibition of CGS21680-stimulated cAMP accumulation measured after 150 mins in presence of [3H]cAMP by scintillation counting method; assay type: functional, cell-based
Adenosine receptor A2a [6] = biological target: T3, Adenosine receptor A2a; test: Inverse agonist activity at human adenosine A2A receptor expressed in CHO cells assessed as inhibition of cAMP accumulation measured after 150 mins in presence of [3H]cAMP by scintillation counting method; assay type: functional, cell-based

T3 sequence (P29274 whole entry): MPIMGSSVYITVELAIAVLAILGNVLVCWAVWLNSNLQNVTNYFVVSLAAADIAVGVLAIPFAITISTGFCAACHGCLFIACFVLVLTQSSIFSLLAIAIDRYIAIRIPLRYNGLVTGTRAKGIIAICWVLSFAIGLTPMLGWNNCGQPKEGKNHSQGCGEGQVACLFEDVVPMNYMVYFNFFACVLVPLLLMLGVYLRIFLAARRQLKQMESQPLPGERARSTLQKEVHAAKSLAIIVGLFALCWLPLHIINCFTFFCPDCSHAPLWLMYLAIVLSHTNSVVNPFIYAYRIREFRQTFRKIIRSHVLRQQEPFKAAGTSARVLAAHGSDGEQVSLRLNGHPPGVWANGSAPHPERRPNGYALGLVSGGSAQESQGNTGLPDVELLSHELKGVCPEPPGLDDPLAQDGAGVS

| Compound | Activity [1] [%] | Activity [2] [%] | KiH (Adenosine receptor A2a [3]) [fM] | KiL (Adenosine receptor A2a [3]) [nM] | Activity [4] [%] | Ki (Adenosine receptor A3) [nM] | Ki (Adenosine receptor A2a [3]) [nM] | Ki (Adenosine receptor A1) [nM] | IC50 (Adenosine receptor A2b) [nM] | IC50 (Adenosine receptor A2a [5]) [nM] | IC50 (Adenosine receptor A2a [6]) [nM] |
| --- | --- | --- | --- | --- | --- | --- | --- | --- | --- | --- | --- |
| Nc1nc(NCCc2cccs2)nc2sc(-c3ccco3)nc12 | 100 | 94 | 10.6 | 18 | 99 | – | – | – | – | – | – |
| COc1cccc(CNc2nc(N)c3nc(-c4cccs4)sc3n2)c1 | – | – | – | – | – | 430 | 22 | 37 | 2770 | – | – |
| Nc1nc(NCc2cccnc2)nc2sc(-c3ccco3)nc12 | 96 | 100 | 217 | 0.68 | 97 | – | – | – | – | – | – |
| COc1cccc(CNc2nc(N)c3nc(-c4ccc(C)o4)sc3n2)c1 | – | – | – | – | – | 160 | 144 | 70 | 120 | – | – |
| Nc1nc(NCc2ccco2)nc2sc(-c3ccco3)nc12 | 101 | 104 | 39 | 1.73 | 101 | – | – | – | – | – | – |
| COc1ccccc1CNc1nc(N)c2nc(-c3ccc(C)o3)sc2n1 | – | – | – | – | – | 141 | 20 | 29 | 389 | – | – |
| Nc1nc(NCCc2ccc(O)cc2)nc2nc(-c3ccco3)nn12 | 101 | 105 | – | – | – | – | – | – | – | – | – |
| Nc1nc(NCCc2cccnc2)nc2sc(-c3ccco3)nc12 | 102 | 102 | – | – | 97 | – | – | – | – | – | – |
| Nc1nc(NCc2ccsc2)nc2sc(-c3ccco3)nc12 | 98 | 105 | – | – | 99 | – | – | – | – | – | – |
| Nc1nc(NCc2cccs2)nc2sc(-c3ccco3)nc12 | 98 | 96 | 10.7 | 3.82 | 99 | – | – | – | – | – | – |
| Nc1nc(NCc2ccccn2)nc2sc(-c3ccco3)nc12 | 103 | 101 | – | – | 98 | – | – | – | – | – | – |
| Nc1nc(NCc2cnccn2)nc2sc(-c3ccco3)nc12 | 102 | 98 | – | – | 102 | – | – | – | – | – | – |
| Nc1nc(NCc2cccs2)nc2sc(-c3cccs3)nc12 | 97 | 99 | – | – | 96 | 38 | 10.1 | 73 | 547 | 17.6 | 13.2 |
| Nc1nc(NCCc2ccco2)nc2sc(-c3ccco3)nc12 | 95 | 97 | – | – | 103 | – | – | – | – | – | – |
| Cc1ccc(-c2nc3c(N)nc(NCc4cccs4)nc3s2)o1 | – | – | – | – | – | 15.3 | 34 | 71 | 91 | – | – |
| Nc1nc(NCc2ccncc2)nc2sc(-c3ccco3)nc12 | 103 | 102 | – | – | 103 | – | – | – | – | – | – |
| COc1ccccc1CNc1nc(N)c2nc(-c3cccs3)sc2n1 | 99 | 103 | – | – | 106 | 275 | 2.24 | 17.3 | 4570 | 4.41 | 3.36 |

Reference: ChEMBL document CHEMBL4152311, “Structure-activity relationship studies and pharmacological characterization of N5-heteroarylalkyl-substituted-2-(2-furanyl)thiazolo[5,4-d]pyrimidine-5,7-diamine-based derivatives as inverse agonists at human A2A adenosine receptor” (Eur J Med Chem, 2018)
